OX1R antag-1: antagonists of human orexin 1 receptor; O43613; CHO/OX1R cells, Fluo-8 calcium fluorescence, orexin A; inhibition, % at 5 µM; hit rate 0.43% among 330,000;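 active = inhibition above its plate's threshold, mean inhibition of all tested compounds on the plate plus 3 SD, cut at about 37% in these data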
Target sequence (O43613 whole entry, looked up): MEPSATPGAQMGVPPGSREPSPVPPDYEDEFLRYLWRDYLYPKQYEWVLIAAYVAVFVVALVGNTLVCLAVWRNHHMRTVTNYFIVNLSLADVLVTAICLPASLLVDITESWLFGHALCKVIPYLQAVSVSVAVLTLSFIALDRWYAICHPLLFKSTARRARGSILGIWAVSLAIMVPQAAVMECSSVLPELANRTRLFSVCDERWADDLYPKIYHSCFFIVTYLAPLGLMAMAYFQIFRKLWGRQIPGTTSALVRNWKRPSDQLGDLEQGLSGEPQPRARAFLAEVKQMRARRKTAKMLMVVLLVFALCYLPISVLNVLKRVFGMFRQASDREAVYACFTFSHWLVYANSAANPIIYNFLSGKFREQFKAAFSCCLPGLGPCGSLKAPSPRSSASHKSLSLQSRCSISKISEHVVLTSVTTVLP
TAAR1 antag: antagonists of human TAAR1; Q96RJ0; CHO RD-HGA16 TAAR1, Fluo-8 calcium fluorescence, antagonist; inhibition, % at 3 µM; hit rate 1.5% among 360,000;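 active = inhibition above a per-plate cutoff, the mean inhibition of test compounds on that plate plus 3 SD, cut at about 49% in these data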
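Test system: hTAAR1-expressing CHO RD-HGA16 cells, Gα16-coupled; Probe or stimulus: EC80 β-phenethylamine stimulus; Compound dosing: single nominal final test compound concentration of 3 µM; Timing: 140 s kinetic read after compound, 140 s after agonist; Signal: Fluo-8 calcium-sensitive fluorescence; Measure: % inhibition of agonist calcium response; Controls: DMSO and EC80 PEA controls.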
CHO parental Ca: signal in parental CHO cells, OX1R antagonist counter-screen | parental CHO-K1, ATP-induced calcium, Fluo-8 fluorescence | inhibition, % at 5.6 µM | hit rate 0.63% among 330,000;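 active = inhibition above that plate's mean sample inhibition plus 3 SD, cut at about 26% in these data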
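Measured by: calcium-sensitive Fluo-8 fluorescence / Test system: CHO parental line / Controls: ATP-challenged DMSO wells low, unchallenged DMSO wells high / Measure: % inhibition / Compound: single nominal dose of 5.6 µM per compound / Replicates: single well per compound, no replicates / Reagent: ATP as calcium-mobilizing challenge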
OX1R antag-2: antagonists of human orexin 1 receptor (OX1R); O43613; inhibition, % at 6.6 µM; OX1R-expressing cells, FRET antagonist read-out; hit rate 1.8% among 330,000; AID 485270; in the data active = inhibition mostly above about 38%, no sharp cut-off; inactive = mostly below about 40%
TAAR1 agonist: human TAAR1 agonism. hit rate 0.99% among 360,000. CHO RD-HGA16 TAAR1, Fluo-8 calcium fluorescence; vehicle wells 0%, saturating PEA agonist 100%. Q96RJ0. activation, % at 3 µM. AID 624467;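 active = activation above the mean activation of all test compounds in the run plus 3 SD, cut at about 38% in these data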
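Assay system – CHO-derived RD-HGA16 cells with stable Gα16 and human TAAR1 · Compound dosing – one-point dosing at 3 µM (nominal) · Incubation – 17-24 h seeding, 75 min 37 °C dye, 30 min RT · Measured by – kinetic Fluo-8 calcium fluorescence · Control set – DMSO vehicle as 0%, PEA at EC100 as 100% · Repeats – single well for each compound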
GalR3 antag: human GalR3 antagonism; HEK293 GalR3-CNG cAMP membrane potential fluorescence; galR3 body fused to GalR1 C-terminus; inhibition, % at 3 µM; hit rate 0.44% among 360,000;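 active = inhibition above the screen-wide average plus 3 SD, cut at about 13% in these data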;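 note: forskolin and galanin both at EC90 stimulate the cells; cAMP rise reported by CNG channel membrane potential dye signal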
Numbers stand for hits; n = inactive; x = no result given. The list is not random: actives were taken first. Their share in the collection is about 4.2%.

SMILES	OX1R antag-1	TAAR1 antag	CHO parental Ca	OX1R antag-2	TAAR1 agonist	GalR3 antag
C[C@H](CO)N1C[C@H](C)[C@@H](CN(C)Cc2ccc3c(c2)OCO3)Oc2c(NC(=O)C3CCCCC3)cccc2C1=O	n	n	n	n	n	n
COc1ccc(Nc2ncccc2C(=O)Nc2ccccc2)cc1	n	n	50	n	n	n
CCCOc1ccc(/C=C/c2c([N+](=O)[O-])c(=O)n(C)c(=O)n2C)cc1	n	n	n	n	n	n
O=C(Nc1ccc(C(=O)O)cc1)/C(=C\C=C\c1ccccc1)NC(=O)c1ccccc1Br	n	58.6	n	n	n	n
c1ccn2cc(-c3ccc4c(c3)OCCO4)nc2c1	n	n	n	n	n	n
N=C1/C(=C/c2coc3ccccc3c2=O)C(=O)N=C2SC(c3ccco3)=NN12	n	x	n	n	x	x
O=C(Nc1ccc(OC(F)(F)F)cc1)Nc1cccnc1	n	n	n	n	n	n
CCN(CC)S(=O)(=O)c1ccc(O)c(C(=O)OCC(=O)N(C)Cc2ccccc2)c1	n	n	n	n	n	n
Cc1c(Br)c([N+](=O)[O-])nn1C(C)C(=O)N1CCc2ccccc2C1 (stereo unspecified)	n	n	n	n	40	n
CCn1c(SCC(=O)Nc2nc3ccccc3s2)nnc1-c1ccc(OC)cc1	n	n	39	n	n	n
CC(=O)c1ccc(NC(=O)Nc2ccc([N+](=O)[O-])cc2)cc1	n	n	35.0	n	n	n
Cc1ccc(C)c(C(=O)OCC(=O)Nc2cccc(S(=O)(=O)N3CCCCC3)c2)c1	54	n	n	n	n	n
CCN(Cc1ccccc1)C(=O)c1cc(-c2ccc(OC)c(OC)c2)nc2ccccc12	n	67	n	n	n	n
Cc1cc(C)nc(N2CCCC(C(=O)Nc3ccc4c(c3)OCO4)C2)n1 (stereo unspecified)	n	67	n	n	38	n
CCOC(=O)c1cc2c(=O)n3ccccc3nc2n(Cc2ccco2)c1=NC(=O)c1ccccc1OCC	n	n	n	38	n	n
c1ccc(-n2nnc(-c3nccs3)n2)cc1	n	n	n	n	n	n
O=C(COC(=O)C1CCN(S(=O)(=O)c2ccc(Cl)c(C(F)(F)F)c2)CC1)NCc1ccco1	n	n	42	n	n	n
O=C(Nc1ccc(F)cc1)C(c1cccc(F)c1)N1CCN(CC(=O)N2CCCC2)CC1 (stereo unspecified)	x	n	x	x	n	n
Cc1nn(-c2ccccc2)c(Cl)c1CN(C(=O)CCl)c1cccc2ccccc12	n	50	n	n	n	n
COc1ccc(-c2cn[nH]c2-c2ccc(OCC(=O)NN)cc2O)cc1	x	n	x	x	n	n
Cc1ccc(S(=O)(=O)Nc2ccc3c(c2)ncn3C(C)(C)C)cc1	n	n	n	n	n	n
Cc1cc(C(=O)NC2CC(C)(C)Cc3c2cnn3-c2ccccc2C)c(C)o1 (stereo unspecified)	n	n	n	71.5	n	n
O=C1NCCCC1C(=O)NCCNC(=O)C(F)(F)F (stereo unspecified)	n	n	n	n	n	n
CCc1c(-c2ccccc2)nc2sc3c(c2c1N)CCCC3	n	n	n	49	n	n
Cc1ccc(C)c(Cn2c3ccccc3c3cnn(CC(=O)NCCN4CCOCC4)c(=O)c32)c1	n	n	n	n	n	n
SMILES	OX1R antag-1	TAAR1 antag	CHO parental Ca	OX1R antag-2	TAAR1 agonist	GalR3 antag
Cc1ccc(S(=O)(=O)N2CCCCC2)cc1NCC(=O)Nc1ccc(Br)cc1F	x	57	x	x	n	n
Cc1cc(N2CCC(C)CC2)nc(SCC(=O)c2ccccc2)n1	n	54	n	n	n	n
CC(=O)Nc1ccc(NC(=O)COC(=O)C2(c3ccc(Cl)cc3)CCCC2)cc1	n	49	n	n	39	n
Cn1cccc1/C=C(\C#N)c1ccccc1	n	n	n	n	n	n
O=C(Nc1ccc2c(c1)CCCN2C(=O)c1cccs1)c1ccccc1	n	n	n	n	n	n
CC(C)C(=O)Nc1ccc2nn(-c3ccccc3)nc2c1	n	n	n	63	n	n
COC(=O)/C(N=Nc1c(C)n(C)n(-c2ccccc2)c1=O)=C(\C)O	n	n	n	n	n	n
Cc1cccc(OCC(=O)Nc2ccc3oc(=O)ccc3c2)c1C	n	n	50	n	n	n
C/C(=N\Nc1ccc([N+](=O)[O-])cc1)c1ccc(N2CCOCC2)cc1	n	n	n	n	n	n
O=C(N/N=C/c1cc2c(cc1[N+](=O)[O-])OCO2)c1ccc2c(c1)OCO2	n	n	n	n	n	n
CCN(CC)CCN(C(=O)c1ccc(S(=O)(=O)N(CC)c2ccccc2)cc1)c1nc2c(OC)ccc(OC)c2s1	n	n	n	n	n	n
O=C(NCc1ccc(F)cc1)c1cc(-c2ccco2)on1	n	n	31.6	n	37.7	n
COc1ccccc1NC(=O)COC(=O)c1c[nH]c2ccccc12	n	49	n	n	n	n
C[C@H](CO)N1C[C@H](C)[C@@H](CN(C)S(=O)(=O)c2ccccc2)Oc2ccc(NS(=O)(=O)c3ccc(F)cc3)cc2C1=O	n	n	n	n	n	n
O=C(NC1CCCCC1)C1CCC(=O)N(Cc2cccc(C(F)(F)F)c2)C1 (stereo unspecified)	n	n	n	n	n	n
COc1ccc(/C=N/n2c(-c3cccs3)n[nH]c2=S)cc1	n	n	n	n	n	n
OCCN1CCN(c2cnc(-c3ccsc3)cn2)CC1	x	n	x	x	n	n
COc1ccc(NC(=O)c2cc(-c3cccs3)on2)cc1OC	n	n	n	n	42	n
COc1ccc(-c2csc(NC(=O)c3ccc(S(C)(=O)=O)cc3)n2)cc1	n	53	n	n	n	n
NC(=O)c1ccc(NC(=O)COC(=O)CCSc2ccccc2)cc1	n	n	n	n	n	n
Cc1c(C(=O)NCc2ccccn2)sc(=O)n1Cc1ccc(-c2ccccc2)cc1	x	n	x	x	n	n
COc1ccc(NC(=O)c2ccc(Cl)c(S(=O)(=O)N3CCc4ccccc4C3)c2)cn1	n	66	n	n	n	n
CC(OC(=O)c1ccc(Cl)cc1)C(=O)NCc1ccc2c(c1)OCO2 (stereo unspecified)	n	n	n	n	n	n
CCOc1ccccc1C1C2C(=O)N(c3ccccc3)C(=O)C2ON1c1ccccc1 (stereo unspecified)	n	50	n	n	n	n
Cc1cc(-c2ccc(C(C)C)c(S(=O)(=O)N3CC(=O)Nc4ccccc43)c2)on1	n	n	n	39	n	n
CCN(Cc1ccccc1)C(=O)CCNS(=O)(=O)c1ccc2c(c1)CC(C)N2C(C)=O (stereo unspecified)	n	n	n	n	n	n
Cc1ccc(-c2nc(S(=O)(=O)c3ccc(C)cc3)c(N(C)C)o2)cc1	n	n	n	n	n	n
COc1ccccc1OC(=O)Nc1ccc(Cl)cc1	n	n	31.2	n	n	n
C=CC[C@H](CC(=O)N(CCO)Cc1ccccc1)C(=O)NC[C@@H](OC(=O)[C@@H](CC=C)Cc1ccc(F)cc1)c1ccccc1	n	56	n	n	n	n
